Measurements from ChEMBL document CHEMBL4680370, “Discovery of Novel Small-Molecule FAK Activators Promoting Mucosal Healing” (ACS Med Chem Lett, 2021).
Several values for one entry are separate records, joined by “and”; a condition that tells them apart may be missing. Identical values can stand only once. Activity calls are given as the source filed them. No cut-off for these calls is given here.

Assays:
[1] = target: Focal adhesion kinase 1 (Homo sapiens) (UniProt Q05397); test: Activation of FAK in human Caco-2 cells assessed as fold increase in FAK Tyr397 phosphorylation at 10 nM incubated for 1 hr by Western blot analysis relative to control; format: cell-based; conditions: filed as activator
Sequence of Focal adhesion kinase 1 (Homo sapiens) (Q05397 2-1052 limits assumed): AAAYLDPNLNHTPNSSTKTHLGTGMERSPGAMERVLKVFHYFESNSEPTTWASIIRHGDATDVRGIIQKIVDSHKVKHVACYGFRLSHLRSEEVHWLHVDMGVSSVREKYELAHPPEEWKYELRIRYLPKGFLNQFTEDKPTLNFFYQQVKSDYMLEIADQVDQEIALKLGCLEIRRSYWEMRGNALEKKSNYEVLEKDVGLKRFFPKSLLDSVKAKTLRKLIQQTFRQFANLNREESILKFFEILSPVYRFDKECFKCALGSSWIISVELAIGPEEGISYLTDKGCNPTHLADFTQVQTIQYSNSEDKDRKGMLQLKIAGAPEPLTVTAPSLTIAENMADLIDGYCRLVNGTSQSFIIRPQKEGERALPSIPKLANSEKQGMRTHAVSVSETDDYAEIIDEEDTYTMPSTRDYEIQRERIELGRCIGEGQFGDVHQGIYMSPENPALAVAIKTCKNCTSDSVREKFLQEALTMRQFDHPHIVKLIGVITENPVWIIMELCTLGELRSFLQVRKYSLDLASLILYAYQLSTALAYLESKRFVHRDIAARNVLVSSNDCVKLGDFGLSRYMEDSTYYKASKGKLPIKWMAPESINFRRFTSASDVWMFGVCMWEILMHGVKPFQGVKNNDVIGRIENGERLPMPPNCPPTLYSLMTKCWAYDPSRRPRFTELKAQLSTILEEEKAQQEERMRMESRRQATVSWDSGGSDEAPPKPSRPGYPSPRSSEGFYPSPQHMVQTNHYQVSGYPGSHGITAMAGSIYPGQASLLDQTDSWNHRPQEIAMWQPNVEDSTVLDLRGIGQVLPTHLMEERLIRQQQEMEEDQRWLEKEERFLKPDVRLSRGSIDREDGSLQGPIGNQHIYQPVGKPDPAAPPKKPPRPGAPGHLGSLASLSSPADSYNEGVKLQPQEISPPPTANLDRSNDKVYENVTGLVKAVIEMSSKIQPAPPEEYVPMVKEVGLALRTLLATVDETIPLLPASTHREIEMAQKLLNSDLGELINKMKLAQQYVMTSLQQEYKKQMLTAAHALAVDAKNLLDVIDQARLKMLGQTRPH
Summary of the method: (§1)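 Caco-2 cells were exposed to compound at 10 nM, with DMSO vehicle as control. At least eight separate experiments were run and the data pooled, reported as mean ± standard error.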

[2] = target: Focal adhesion kinase 1 (Homo sapiens) (UniProt Q05397); test: Activation of FAK in human Caco-2 cells assessed as increase in FAK Tyr397 phosphorylation incubated for 1 hr by Western blot analysis; format: cell-based; conditions: filed as activator, dose 10-1000 nM
[3] = test system: Caco-2; test: Induction of wound closure in human Caco-2 cells at 10 nM in presence of hydroxyurea measured upto 24 hrs by inverted light microscopy based wound healing assay; format: functional, cell-based; conditions: time hrs <=24
[4] = target: Focal adhesion kinase 1 (Homo sapiens) (UniProt Q05397); test: Activation of FAK in human Caco-2 cells assessed as increase in FAK Tyr397 phosphorylation at 10 nM incubated for 1 hr by Western blot analysis; format: cell-based; conditions: filed as activator; summary of the method: as §1
[5] = test system: Mus musculus; test: Antiinflammatory activity against ischemic jejunal ulcer C57BL/6J mouse model assessed as ulcer area at 900 ug/kg, ip administered for every 6 hrs for 3 days and measured on day 4 by imaging analysis (reference value: 3.26 +/- 0.47 mm2); conditions: dose 900 µg/kg; time 4 day
[6] = Toxicity in C57BL/6 mouse assessed as body weight at 900 ug/kg, ip administered for every 6 hrs for 3 days and measured on day 4 (reference value: 9.16 +/- 0.62 %); format: organism-based; conditions: in vivo, 0.9 mg/kg, dose 900 µg/kg
[7] = Tmax in C57BL/6 mouse at 900 ug/kg, ip measured upto 12 hrs by LC-MS/MS analysis; format: ADME, organism-based; conditions: in vivo, 0.9 mg/kg, dose 900 µg/kg
Summary of the method: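 Single intraperitoneal dose of 900 μg/kg in C57BL/6 mice. Compound was first dissolved in DMSO, then diluted in 100 μL normal saline (final DMSO 2.5% in the injected solution). Plasma concentration was followed over time after dosing.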

Row | Compound | fold change (FC) [1] | Activity [2] | Activity [3] | Activity [4] | further results
1 | CN(C)C(CNC(=O)Nc1cc(C(F)(F)F)ccc1N1CCOCC1)c1ccccc1 (centres undefined) | 1 | – | – | – | –
2 | O=C(Nc1cc(C(F)(F)F)ccc1N1CCS(=O)(=O)CC1)N1CCCC1c1ccncc1 (centres undefined) | 1 | – | – | – | –
3 | COc1ccc(C(CNC(=O)Nc2cc(C(F)(F)F)ccc2N2CCOCC2)N(C)C)cc1 (centres undefined) | 1.4 | Dose-dependent effect | Active | Active | –
4 | O=C(Nc1ccccc1N1CCOCC1)N1CCCC1c1ccncc1 (centres undefined) | 1.1 | – | – | – | –
5 | O=C(Nc1cc(C(F)(F)F)ccc1N1CCOCC1)N1CCCC1c1ccc(O)cc1 (centres undefined) | 1.1 | – | – | – | –
6 | O=C(Nc1cc(C(F)(F)F)ccc1N1CCOCC1)N1CCCC1c1ccccc1 (centres undefined) | 1.4 | Dose-dependent effect | Active | Active | –
7 | O=C(Nc1cc(C(F)(F)F)ccc1N1CCOCC1)N1CCCC1C1CCCCC1 (centres undefined) | – | Dose-dependent effect | Active | Active | –
8 | O=C(Nc1cc(C(F)(F)F)ccc1N1CCOCC1)N1CCCC1c1ccncc1 (centres undefined) | 1.5 and 1 | Dose-dependent effect | Active | Active | Activity [5]: 1.57 mm2; Activity [6]: 6.33%; Tmax [7]: 1 h
9 | CN1CCN(c2ccc(C(F)(F)F)cc2NC(=O)N2CCCC2c2ccncc2)CC1 (centres undefined) | 0.9 | – | – | – | –
10 | CC1CN(c2ccc(C(F)(F)F)cc2NC(=O)N2CCCC2c2ccncc2)CC(C)O1 (centres undefined) | 1 | – | – | – | –
